Autophagy mod – alters autophagy in cells; actives 0.98% (n = 190,000); AID 463193; MEF GFP-LC3 puncta imaging; test concentration mostly 10 µM; calls only at 10 µM (by protocol);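 active = percentage of spot-positive cells more than 3 SD above its plate mean, without a fluorescence outlier flag or 80% toxicity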
Hck Nef HTS – inhibitors of human Hck kinase activated by Nef. P08631. actives 0.68% (n = 220,000). Recombinant Hck-YEEI plus Nef, Z-Lyte FRET kinase assay. inhibition, % at 20 µM;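 active = Hck-Nef kinase inhibition above about 50%, limit read from the data; inactive = inhibition below that limit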
L929 necroptosis – L929 zVAD cell death inhibition | viability rescue, % at 10 µM | AID 1377 | actives 0.38% (n = 220,000) | L929 zVAD necroptosis rescue, ATP luminescence, 24 h; with zVAD 60 µM;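 active = activation, scaled between plate controls, above about 75%, limit read from the data; inactive = activation under that limit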
Dynein cargo inh – dynein cargo transport inhibition; z-score, hits read low; AID 1381; actives 0.47% (n = 220,000); 3617.4 mouse cells, GR-EGFP nuclear translocation imaging; test concentration mostly 20 µM; stimulated with dexamethasone, 1 µM; active compounds read low;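 active = plate z-score of nuclear minus cytoplasmic receptor signal below a set negative limit, without overly bright fluorescence or cell loss, cut at about -3.5 in these data, passing the limit was not always enough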;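 note: z-score of nuclear minus cytoplasmic ring GR-EGFP intensity difference per well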
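Buffer or medium – tet-free medium with charcoal-stripped serum · Signal – automated 10x imaging of fixed Hoechst-stained cells · Also added – dexamethasone agonist, 1.0 µM final, for 30 min · Incubation – induction 48 h, compound 1 h, agonist 30 min · Read-out – GR-EGFP nuclear translocation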
Mdm2 ligase inh – blocks human Mdm2 ubiquitin ligase activity; Q00987; actives 0.11% (n = 210,000); AID 1230; signal enhancement, % at 5 µM; cell-based MDM2 ubiquitination luciferase reporter, 2 h; 0 = plate control, 100 = twice control, blank-subtracted;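 active = signal enhancement of 30% or more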;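 note: luminescence tracks abundance of the self-degrading MDM2-luciferase fusion protein; higher signal means inhibition of MDM2 E3 ligase activity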
Target sequence (Q00987 whole entry, looked up, the tested form may be a part): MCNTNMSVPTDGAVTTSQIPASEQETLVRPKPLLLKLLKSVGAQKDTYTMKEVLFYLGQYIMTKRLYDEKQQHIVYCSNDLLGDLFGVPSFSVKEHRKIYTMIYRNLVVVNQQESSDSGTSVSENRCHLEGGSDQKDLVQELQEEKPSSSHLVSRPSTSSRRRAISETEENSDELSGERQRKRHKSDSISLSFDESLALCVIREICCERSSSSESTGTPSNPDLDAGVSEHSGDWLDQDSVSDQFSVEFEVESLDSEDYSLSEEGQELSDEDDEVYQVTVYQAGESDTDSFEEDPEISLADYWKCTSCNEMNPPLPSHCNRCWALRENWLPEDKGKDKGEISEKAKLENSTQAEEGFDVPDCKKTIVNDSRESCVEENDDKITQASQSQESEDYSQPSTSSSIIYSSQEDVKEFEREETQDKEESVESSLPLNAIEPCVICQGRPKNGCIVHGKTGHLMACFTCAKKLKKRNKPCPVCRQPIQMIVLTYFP
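Material: Stable MDM2–luciferase fusion reporter cells | Amount: 2000 cells seeded into each well | Dosing: One concentration, 5 µM, with 0.2% DMSO | Incubation: 4 h cell settling then 2 h compound exposure, 37 °C | Measured by: Luciferase luminescence | Read-out basis: % enhancement relative to plate controls after blank subtraction | Benchmarks: Control and blank well means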
TNF necrop inh – blocks TNF-alpha induced death of Jurkat FADD-/- cells | Jurkat FADD-/- TNF necroptosis rescue, ATP luminescence, 24 h; 0 = TNF only, 100 = no-TNF cells | activation (protection from cell death), % at 10 µM | actives 0.068% (n = 220,000) | AID 463075;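 active = activation, meaning protection from cell death, of at least 50% relative to plate controls; inactive = activation below 50%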;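 note: necroptosis triggered by 40 ng/mL TNF-alpha added together with compound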
Hck Nef conf – confirmation of Hck-Nef kinase inhibitors; Recombinant Hck-YEEI:Nef, Z-Lyte FRET kinase assay; actives 28% (n = 1,300); shares compounds with Hck Nef HTS; calls only at 10 µM;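 active = average inhibition of at least 50%, with Z-scores no higher than 3 in both the phospho-tyrosine peptide and fluorescence counterscreens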
Hits are given with their value; - = inactive; . = no result shown; + = active, no number. In the library only some 2.4% were active in any assay of this set; here they are far more common.

SMILES	Autophagy mod	Hck Nef HTS	L929 necroptosis	Dynein cargo inh	Mdm2 ligase inh	TNF necrop inh	Hck Nef conf
O=S(=O)(Nc1nc2cc3c(cc2nc1Cl)OCCO3)c1ccccc1	-	-	-	-	-	-	.
O=C(Nc1nccs1)c1ccccc1[N+](=O)[O-]	-	-	-	-	.	-	.
CC1CCC(C(C)C)C(OC(=O)Cn2c(-c3ccc(F)cc3)[n+](C)c3ccccc32)C1 (configuration not stated)	-	-	-	-	-	-	.
Cc1cc(=O)[nH]c(/N=C(\N)Nc2ccc(SC(F)F)cc2)n1	-	-	-	-	-	-	.
NC(=O)CC(NC(=O)Cc1cccc2ccccc12)c1ccc(NCCOc2ccccc2)c([N+](=O)[O-])c1 (configuration not stated)	.	53.1	-	-	-	-	-
COc1ccccc1NS(=O)(=O)c1cccc(-n2c(O)c(C=Nc3ccccc3C(=O)O)c3ccccc3c2=O)c1	.	62.4	-	-	-	-	-
COc1ccc(CCNc2ccc(C(CC(N)=O)NC(=O)Cc3ccc(Br)cc3)cc2[N+](=O)[O-])cc1 (configuration not stated)	.	57.2	-	-	-	-	-
Nc1nnc(Cc2ccccc2F)s1	+	-	-	-	-	-	.
COc1ccc(N2C3=C(C(=O)CC(C)(C)C3)C(c3ccccc3OC)C3=C2CC(C)(C)CC3=O)cc1	.	73.6	-	-	-	-	-
Cc1cc(/C=C2\SC(=Nc3ccccc3)NC2=O)c(C)n1-c1ccc(S(N)(=O)=O)cc1	-	58.8	-	-	-	-	-
COc1ccc(-n2nnc3c(SCC(=O)NCC4CCCO4)ncnc32)cc1 (configuration not stated)	-	-	-	-	-	-	.
N#Cc1c(N)n(-c2ccc(O)cc2)c2nc3ccccc3nc12	-	-	-	-	-	-	.
Cc1ccc(-c2cc(C(=O)N/N=C/c3c(C)nn(-c4ccccc4)c3C)[nH]n2)cc1	-	-	-	-	-	-	.
Cc1nn(Cc2ccc([N+](=O)[O-])cc2)c(=O)n1-c1ccccc1Cl	+	-	-	-	-	-	.
COc1ccc(Cn2c(O)c(C=Nc3ccccc3C(=O)O)c3ccccc3c2=O)cc1	.	-	-	-	-	-	.
O=C(/C=C/N1CCOCC1)c1ccc(-c2ccccc2)cc1	-	66.2	-	-	-	-	-
O=c1c2ccccc2sn1-c1cc(S(=O)(=O)N2CCOCC2)ccc1N1CCOCC1	-	92.7	-	-6.54	-	-	+
Cc1ccccc1N=C(NO)c1nonc1N	-	-	-	-	-	-	.
COC(=O)c1sc2ncccc2c1OCc1c(Cl)cccc1Cl	-	55.4	-	-	-	-	-
Nc1c(CO)nnn1-c1ccccc1	-	-	-	-	-	-	.
COc1ccc(C(=O)Nc2ccccc2C(=O)NC(Cc2ccc(O)cc2)C(=O)NNC(=O)c2ccccc2Cl)cc1 (configuration not stated)	-	65.8	-	-	-	-	-
N#Cc1c(N)n(-c2cccc(O)c2)c2nc3ccccc3nc12	.	72.4	-	-	-	-	.
Cc1ccc(-c2oc3ccccc3c(=O)c2O)cc1	+	-	-	-	-	-	.
O=[N+]([O-])c1ccc(Sc2nnnn2-c2ccccc2)c(Cl)c1	-	-	-	-	-	-	.
COc1cccc(/C=N/Nc2ncnc3c2[nH]c2ccc(C)cc23)c1OC	.	66.2	-	-	-	-	-
SMILES	Autophagy mod	Hck Nef HTS	L929 necroptosis	Dynein cargo inh	Mdm2 ligase inh	TNF necrop inh	Hck Nef conf
CCC(C)(C)c1ccc(OCCCC[n+]2ccccc2)c(C(C)(C)CC)c1	-	-	-	-3.7	-	-	.
N#CCc1c(C#N)c(N)nc(N2CCCC(O)C2)c1C#N (configuration not stated)	-	-	-	-	-	-	.
O=C(NCCNCc1ccccn1)c1ccco1	-	-	-	-	-	-	.
O=C(COc1ccc(/C=N/NC(=O)c2cc3ccccc3o2)cc1Cl)Nc1ccccc1	-	85.7	-	-	-	-	+
Cc1c(Cl)cccc1N1CC(C(=O)Nc2nccs2)CC1=O (configuration not stated)	-	-	-	-	-	-	.
COc1ccc(-c2csc(NC(=O)CSc3nc(C)nc4sc(C(=O)O)c(C)c34)n2)cc1	.	95.8	-	-	-	-	+
Cc1c(C)c2cc(Cl)c(O)c(CN3CCCCC3)c2oc1=O	-	66.9	-	-	-	-	-
COCCN1C(=O)/C(=C/c2ccc(N3CCCC3)cc2)SC1=S	+	-	-	-	-	-	.
N#C/C(=C\c1ccc(-c2ccccc2[N+](=O)[O-])o1)C(=O)Nc1nc(-c2cccs2)cs1	-	-	-	-	-	-	.
COc1ccc(CCN2CC(C(=O)Nc3cccc(C(C)=O)c3)CC2=O)cc1OC (configuration not stated)	+	-	-	-	-	-	.
O=C(CSCc1ccc(F)cc1)NC1CCCC1	-	-	-	-	-	-	.
O=C(N/N=C/c1ccc([N+](=O)[O-])o1)c1ccc(NS(=O)(=O)c2cccs2)cc1	.	55.5	-	-	-	-	-
O=C(Nc1cccc(NC(=O)c2ccc(Br)o2)n1)c1ccc(Br)o1	-	98.1	-	-	-	-	-
COc1ccc(/C=N/Nc2ncnc3c2[nH]c2ccccc23)c(OC)c1OC	-	-	-	-	-	-	.
CC(/C=C1\SC(=S)N(NS(=O)(=O)c2ccc(C)cc2)C1=O)=C\c1ccccc1	.	99.1	-	-	-	-	+
COc1ccc(C(=O)Nc2cccc(-c3cc4ccccc4oc3=O)c2)cc1[N+](=O)[O-]	-	96.3	-	-	-	-	+
CCNc1ccc2c(Cl)cc(=O)oc2c1	-	51.9	-	-	-	-	-
CC(=O)Nc1ccc(NC(=O)COC(=O)c2c3c(nc4ccccc24)CCN(Cc2ccccc2)C3)cc1	+	-	-	-	-	-	.
COc1ccc(C2C3=C(CC(C)(C)CC3=O)N(C)C3=C2C(=O)CC(C)(C)C3)cc1	-	50.6	-	-	-	-	-
O=C(Nc1nccs1)c1ccc2nccnc2c1	-	-	-	-	-	-	.
Cc1cc(-c2csc(NC(=O)c3cc4ccccc4o3)n2)c(C)n1C	-	59.4	-	-	-	-	-
O=C1OC(/C(=C\Nc2ccccc2)[N+](=O)[O-])c2ccccc21 (configuration not stated)	.	-	-	-	.	-	.
COc1cc2ncnc(NCc3ccc(C)cc3)c2cc1OC	-	-	-	-	-	-	.
COc1cc2ncnc(NCc3cccs3)c2cc1OC	-	56.8	-	-	-	-	-
CCCc1cc(=O)oc2c(CN3CCN(C)CC3)c(O)c(Cl)cc12	.	.	.	.	-	.	.
O=C(O)c1ccccc1C(=O)Nc1ccc(Br)c2cccnc12	-	-	-	-	-	-	.
COc1ccc(-c2cc(C(=O)Nc3cc(C)nn3-c3ccccc3)no2)cc1OC	-	-	-	-	-	-	.

Source: PubChem BioAssay (several laboratories)
